High-throughput results from PubChem.
TRPC4 PAM: allosteric potentiators of mouse TRPC4 channel; Q9QUQ5; HEK293 TRPC4beta/mu-opioid, DAMGO EC20, Fluo-4 Ca2+ flux; hits give high values; B-score at 10 µM; 0.42% of 310,000 active;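 active = B-score of calcium response area above 5 SD of library B-scores, with initial fluorescence ratio within 5 SD of library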;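 also: B-score of integrated fluorescence ratio over time as area under calcium response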
TRPC4 agonist: activators of mouse TRPC4 channel. B-score at 10 µM. Q9QUQ5. 0.49% of 310,000 active. HEK293 TRPC4beta/mu-opioid, Fluo4 calcium fluorescence; hits give high values;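 active = B-score above 5 SD of library B-scores, and initial fluorescence ratio not above library mean plus 5 SD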;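 also: positive B-score marks a calcium rise read as TRPC4 activation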
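Incubation: 45 min room-temperature Fluo4 loading, 110 s read / System: HEK293 cells stably co-expressing mouse TRPC4beta and mu-opioid receptor / Signal: Fluo4 fluorescence, kinetic / Control set: buffer (low) and maximal DAMGO (high) / Measure: integrated baseline-normalised fluorescence ratio, converted to per-well B score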
TRPC6 act: mouse TRPC6 channel activation. B-score at 10 µM. 0.13% of 310,000 active. Q61143. AID 2550. HEK293-TRPC6 membrane potential dye fluorescence; hits give high values;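 active = B-score of the integrated fluorescence ratio above library mean plus 3 SD, and starting fluorescence ratio within library mean plus 5 SD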;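 also: higher score means more depolarization so channel activation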
Target sequence (Q61143 whole entry, looked up): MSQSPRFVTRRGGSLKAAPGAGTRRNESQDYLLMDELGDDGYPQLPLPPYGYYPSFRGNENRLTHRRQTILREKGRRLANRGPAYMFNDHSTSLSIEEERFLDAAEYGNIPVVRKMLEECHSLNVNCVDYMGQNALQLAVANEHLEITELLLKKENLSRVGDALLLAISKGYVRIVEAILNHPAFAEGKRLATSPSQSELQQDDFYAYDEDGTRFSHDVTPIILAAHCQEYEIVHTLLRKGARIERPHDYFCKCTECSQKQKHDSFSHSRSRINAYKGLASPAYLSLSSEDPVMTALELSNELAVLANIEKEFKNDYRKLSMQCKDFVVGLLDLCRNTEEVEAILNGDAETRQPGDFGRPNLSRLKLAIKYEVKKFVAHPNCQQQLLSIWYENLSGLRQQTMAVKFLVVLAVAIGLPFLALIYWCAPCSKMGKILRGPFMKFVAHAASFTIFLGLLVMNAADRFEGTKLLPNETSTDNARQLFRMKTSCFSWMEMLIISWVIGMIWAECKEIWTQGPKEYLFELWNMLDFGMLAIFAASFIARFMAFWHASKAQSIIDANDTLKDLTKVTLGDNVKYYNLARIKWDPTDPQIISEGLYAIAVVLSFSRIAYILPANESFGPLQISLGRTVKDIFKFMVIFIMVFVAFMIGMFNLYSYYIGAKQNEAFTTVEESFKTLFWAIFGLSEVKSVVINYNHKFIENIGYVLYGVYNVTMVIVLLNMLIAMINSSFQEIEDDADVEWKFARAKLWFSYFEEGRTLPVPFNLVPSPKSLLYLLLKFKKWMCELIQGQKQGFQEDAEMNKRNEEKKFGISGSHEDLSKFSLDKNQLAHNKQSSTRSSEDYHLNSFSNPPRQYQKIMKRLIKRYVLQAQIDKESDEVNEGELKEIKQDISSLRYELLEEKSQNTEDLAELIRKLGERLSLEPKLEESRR
TRPC4 inh: blocks the mouse TRPC4 cation channel; B-score at 10 µM; Q9QUQ5; 0.39% of 300,000 active; HEK293 TRPC4beta/mu-opioid, DAMGO-evoked Fluo4 calcium flux; hits give low values;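 active = B-score over 3 SD under the library average, no early fluorescence shift, positive overall ratio signal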
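Material: HEK293 cells with stable TRPC4beta plus mu-opioid receptor expression; probe or stimulus: DAMGO in two steps, submaximal then maximal; technique: Fluo4 calcium fluorescence by kinetic imaging, 5 s 1 Hz baseline; measure: integrated fluorescence ratio relative to baseline, converted to per-well B score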
TRPC6 inhibitor: inhibitors of mouse TRPC6 channel | Q61143 | HEK293-TRPC6, membrane potential dye, ACh-evoked depolarization; hits give low values | B-score at 10 µM | 1.1% of 310,000 active | AID 2553;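 active = B-score under library mean minus 3 SD, initial fluorescence not abnormally high, positive integrated signal ratio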;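 also: B-score derived from integrated fluorescence ratio over the kinetic read; more negative B-score means stronger inhibition of depolarization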
TRPC4 sel inh 2: second selectivity test of TRPC6 inhibitors: effect on mouse TRPC4; shares compounds with TRPC6 inhibitor; HEK293 TRPC4/MOR, membrane potential dye fluorescence; channel activated by saturating DAMGO dose; inhibition, % at 10 µM; 42% of 920 active;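 active = compounds whose fluorescence signal differed from control wells by over 3 SD, either direction, in both duplicate plates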
TRPC4 spec: tests whether TRPC6 inhibitors also affect mouse TRPC4; 61% of 920 active; shares compounds with TRPC6 inhibitor; HEK293 TRPC4/mu-opioid, membrane potential fluorescence; AID 2777; activity change, negative = inhibition, % at 10 µM;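 active = rise or fall in signal beyond 3 SD of buffer-only wells in both replicate plates, either sign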;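 also: integrated kinetic ratio of fluorescence range over baseline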
HEK293 MPD ctr 2: second counter-screen for TRPC6 inhibitors: parental HEK293 cells; shares compounds with TRPC6 inhibitor; signal change vs control, % at 10 µM; 31% of 920 active; parental HEK293 membrane potential dye fluorescence; maximal acetylcholine challenge after compound addition;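 active = membrane potential signal moving either way by over 3 SD of the maximum-effect control, in both duplicate plates, meaning non-specific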
HEK293 MPD ctr: parental HEK293 nonspecific activity of TRPC6 inhibitors; shares compounds with TRPC6 inhibitor; parental HEK293 membrane potential dye fluorescence; membrane potential signal change, % at 10 µM; 60% of 920 active; AID 2780;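 active = membrane potential signal shifting up or down by more than 3 SD of buffer-only wells, on both duplicate plates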
TRPC6 block conf: mouse TRPC6 inhibitor confirmation; inhibition, % at 10 µM; 43% of 3,300 active; HEK293-TRPC6, membrane potential dye, ACh-evoked depolarization; shares compounds with TRPC6 inhibitor; AID 488960;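 active = fluorescence ratio falls more than 5 SD below the full-stimulation control mean, in both duplicate runs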;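 also: integrated fluorescence ratio of peak minus minimum over baseline after agonist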
TRPC6 act conf: confirmation of mouse TRPC6 activators; shares compounds with TRPC6 inhibitor; HEK293-TRPC6 membrane potential dye fluorescence, FDSS; activation, % at 10 µM; 11% of 2,800 active; AID 488961;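 active = ratio signal rise beyond 5 SD above unstimulated control wells' mean, seen in both duplicate runs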;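 also: plate controls were buffer EC0 wells for no effect and acetylcholine ECmax response for full effect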
* hit, by the source's call. Only some compounds are listed: those with a hit (about 2.3% of all), similar ones and a draw of the others.

Screening Cc1ccc(CNC(=O)C2(S(=O)(=O)c3ccccc3)CC=CC2)cc1 returned TRPC4 PAM inactive, TRPC4 agonist inactive, TRPC6 act inactive, TRPC4 inh inactive and TRPC6 inhibitor inactive.
Cc1ccc(N2C(=O)CSC2c2cccnc2)cc1F (stereo not drawn) was read as TRPC4 PAM inactive, TRPC4 agonist inactive, TRPC6 act inactive, TRPC4 inh inactive, TRPC6 inhibitor -6.7*, TRPC4 sel inh 2 inactive, TRPC4 spec inactive, HEK293 MPD ctr 2 inactive, HEK293 MPD ctr inactive, TRPC6 block conf inactive and TRPC6 act conf inactive.
`CN1CCN(CC(O)(c2ccc(Cl)cc2)c2ccc(Cl)cc2)CC1` gave TRPC4 PAM inactive, TRPC4 agonist inactive, TRPC6 act inactive, TRPC4 inh inactive, TRPC6 inhibitor -7.3*, TRPC4 sel inh 2 inactive, TRPC4 spec 4.3%*, HEK293 MPD ctr 2 inactive, HEK293 MPD ctr 1.8%*, TRPC6 block conf inactive and TRPC6 act conf inactive.
COc1ccc(-c2csc(NC(=O)C3CCCCN3S(=O)(=O)c3ccccc3)n2)cc1 (stereo not drawn) was read as TRPC4 PAM inactive, TRPC4 agonist inactive, TRPC6 act inactive, TRPC4 inh inactive and TRPC6 inhibitor inactive.
Screening Cc1cc(C)n(C(=O)c2c([N+](=O)[O-])c(C)nn2C)n1 returned TRPC4 PAM inactive, TRPC4 agonist inactive, TRPC6 act inactive, TRPC4 inh inactive and TRPC6 inhibitor inactive.
`CC(=O)N1c2ccc(S(=O)(=O)NCCC(=O)Nc3ncccc3C)cc2CC1C` (stereo not drawn) gave TRPC4 PAM inactive, TRPC4 agonist inactive, TRPC6 act inactive, TRPC4 inh inactive and TRPC6 inhibitor inactive.
COc1ccc(CN(C)CCc2ccccn2)cc1OC was read as TRPC4 PAM inactive, TRPC4 agonist inactive, TRPC6 act inactive, TRPC4 inh inactive and TRPC6 inhibitor inactive.
COC(=O)c1ccc(Oc2nc(C)cc(Oc3ccccc3)n2)cc1 was read as TRPC4 PAM inactive, TRPC4 agonist inactive, TRPC6 act inactive, TRPC4 inh inactive, TRPC6 inhibitor -7.8*, TRPC4 sel inh 2 inactive, TRPC4 spec 1.0%*, HEK293 MPD ctr 2 inactive, HEK293 MPD ctr 1.6%*, TRPC6 block conf inactive and TRPC6 act conf inactive.
`COCC(C)NC(=O)c1ccc(CN2CCc3ccccc3C2)cc1` (stereo not drawn) gave TRPC4 PAM inactive, TRPC4 agonist inactive, TRPC6 act inactive, TRPC4 inh inactive, TRPC6 inhibitor -6.9*, TRPC4 sel inh 2 inactive, TRPC4 spec inactive, HEK293 MPD ctr 2 inactive, HEK293 MPD ctr 0.8%*, TRPC6 block conf inactive and TRPC6 act conf inactive.
Screening O=C(CC1C(=O)NCCN1Cc1ccccc1C(F)(F)F)NC1CCCCC1 (stereo not drawn) returned TRPC4 PAM inactive, TRPC4 agonist inactive, TRPC6 act inactive, TRPC4 inh inactive and TRPC6 inhibitor inactive.
